The text below walks through data of ChEMBL document CHEMBL3098117, “Identification and optimization of an aminoalcohol-carbazole series with antimalarial properties” (ACS Med Chem Lett, 2013).

Data set [1] has as its system Plasmodium falciparum. As to the kind of experiment: Antimalarial activity against Plasmodium falciparum K1 infected in human RBC after 72 hrs by hypoxanthine incorporation assay in presence of serum albumin. The data set is classed as functional, organism-based. The settings on record: K1, 72 h. A digest of the protocol: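 Mixture of drug, human red blood cells and P. falciparum incubated 3 days (72 h) with serum albumin present; growth read as hypoxanthine incorporation.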

Data set [2] has as its system Plasmodium falciparum. Briefly: Antimalarial activity against chloroquine and pyrimethamine-resistant Plasmodium falciparum K1. The data set is classed as functional, organism-based. Put shortly:
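P. falciparum cultured with test drug in human red blood cells for 3 days. Growth read out as hypoxanthine incorporation.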

The target in data set [3] is Voltage-dependent L-type calcium channel subunit alpha-1C (Homo sapiens, UniProt Q13936). As to the kind of experiment: Inhibition of human Cav1.2 channel.
Data set [4] in a line: Genotoxicity in micronucleus (unknown origin).
Data set [5] deals with Sodium channel protein type 5 subunit alpha (Homo sapiens, UniProt Q14524). Briefly: Inhibition of human Nav1.5 channel.
Data set [6] in a line: Oral bioavailability in NMRI mouse at 5 mg/kg by LC-MS/MS analysis. It is filed as ADME, organism-based. The note with it: in vivo.
Data set [7] has as its system Plasmodium falciparum. As to the kind of experiment: Antimalarial activity against chloroquine, pyrimethamine, quinine-resistant Plasmodium falciparum V1S. It is filed as functional. The note with it: VS/1.
In data set [8] the test system is Plasmodium falciparum. Briefly: Antimalarial activity against drug-sensitive Plasmodium falciparum NF54. It is filed as functional, organism-based.
The target in data set [9] is T1, A-type voltage-gated potassium channel KCND3 (Homo sapiens, UniProt Q9UK17).
T1 sequence (Q9UK17 whole entry): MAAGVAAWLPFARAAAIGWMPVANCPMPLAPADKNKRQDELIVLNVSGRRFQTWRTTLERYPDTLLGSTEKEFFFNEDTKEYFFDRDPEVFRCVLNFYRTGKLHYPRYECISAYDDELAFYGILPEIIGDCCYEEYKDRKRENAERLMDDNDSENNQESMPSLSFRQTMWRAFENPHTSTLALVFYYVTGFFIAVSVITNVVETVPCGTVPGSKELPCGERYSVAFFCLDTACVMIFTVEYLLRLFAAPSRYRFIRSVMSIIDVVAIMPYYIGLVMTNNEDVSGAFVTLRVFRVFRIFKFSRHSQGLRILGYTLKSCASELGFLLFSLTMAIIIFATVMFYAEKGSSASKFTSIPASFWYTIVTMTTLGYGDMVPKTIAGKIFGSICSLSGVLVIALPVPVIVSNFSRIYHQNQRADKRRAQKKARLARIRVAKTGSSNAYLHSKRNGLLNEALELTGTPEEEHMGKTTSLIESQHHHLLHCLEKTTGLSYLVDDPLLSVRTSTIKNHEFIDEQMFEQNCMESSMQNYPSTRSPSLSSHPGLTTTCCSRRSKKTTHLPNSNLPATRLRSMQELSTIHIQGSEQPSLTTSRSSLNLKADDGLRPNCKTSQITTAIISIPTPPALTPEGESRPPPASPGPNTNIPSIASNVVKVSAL
Briefly: Inhibition of Kv4.3 channel (unknown origin).

Data set [10] has as its system Plasmodium falciparum. As to the kind of experiment: Antimalarial activity against chloroquine, pyrimethamine, cycloguanil-resistant Plasmodium falciparum 7G8. It is filed as functional, organism-based.
For data set [11], the target named is Cytochrome P450 2C9 (Homo sapiens, UniProt P11712). As to the kind of experiment: Inhibition of human recombinant CYP2C9 expressed in baculovirus-infected insect cells preincubated for 15 mins followed by substrate addition measured after 30 mins by luminescence assay. The data set is classed as ADME. The settings on record: recombinant enzyme, 0.5 h.
The subject of data set [12] is Plasmodium berghei. As to the kind of experiment: Antimalarial activity against Plasmodium berghei ANKA expressing GFP infected in NMRI mouse assessed as reduction in parasitemia at 100 mg/kg/day, po qd for 4 days measured at 24 hrs after last dose relative to control. It is filed as functional. Further details: scale not given: the % may be the effect or the level left. Put shortly:
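P. berghei-infected mice dosed orally once daily on days 0–3, first dose 4 h postinfection, at 3, 10, 30 and 100 mg/kg/day. Red blood cell parasitemia and plasma exposure measured on day 4, 24 h after last dose; ED50 derived from dose-response; survival then monitored for 26 further days as mean survival days.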

Data set [13] has as its target Cytochrome P450 3A4 (Homo sapiens, UniProt P08684). As to the kind of experiment: Inhibition of human recombinant CYP3A4 expressed in baculovirus-infected insect cells preincubated for 15 mins followed by substrate addition measured after 30 mins by luminescence assay. The data set is classed as ADME. The note with it: recombinant enzyme, 0.5 h.
Data set [14] addresses T2, Potassium/sodium hyperpolarization-activated cyclic nucleotide-gated channel 4 (Homo sapiens) (UniProt Q9Y3Q4).
T2 sequence (whole entry): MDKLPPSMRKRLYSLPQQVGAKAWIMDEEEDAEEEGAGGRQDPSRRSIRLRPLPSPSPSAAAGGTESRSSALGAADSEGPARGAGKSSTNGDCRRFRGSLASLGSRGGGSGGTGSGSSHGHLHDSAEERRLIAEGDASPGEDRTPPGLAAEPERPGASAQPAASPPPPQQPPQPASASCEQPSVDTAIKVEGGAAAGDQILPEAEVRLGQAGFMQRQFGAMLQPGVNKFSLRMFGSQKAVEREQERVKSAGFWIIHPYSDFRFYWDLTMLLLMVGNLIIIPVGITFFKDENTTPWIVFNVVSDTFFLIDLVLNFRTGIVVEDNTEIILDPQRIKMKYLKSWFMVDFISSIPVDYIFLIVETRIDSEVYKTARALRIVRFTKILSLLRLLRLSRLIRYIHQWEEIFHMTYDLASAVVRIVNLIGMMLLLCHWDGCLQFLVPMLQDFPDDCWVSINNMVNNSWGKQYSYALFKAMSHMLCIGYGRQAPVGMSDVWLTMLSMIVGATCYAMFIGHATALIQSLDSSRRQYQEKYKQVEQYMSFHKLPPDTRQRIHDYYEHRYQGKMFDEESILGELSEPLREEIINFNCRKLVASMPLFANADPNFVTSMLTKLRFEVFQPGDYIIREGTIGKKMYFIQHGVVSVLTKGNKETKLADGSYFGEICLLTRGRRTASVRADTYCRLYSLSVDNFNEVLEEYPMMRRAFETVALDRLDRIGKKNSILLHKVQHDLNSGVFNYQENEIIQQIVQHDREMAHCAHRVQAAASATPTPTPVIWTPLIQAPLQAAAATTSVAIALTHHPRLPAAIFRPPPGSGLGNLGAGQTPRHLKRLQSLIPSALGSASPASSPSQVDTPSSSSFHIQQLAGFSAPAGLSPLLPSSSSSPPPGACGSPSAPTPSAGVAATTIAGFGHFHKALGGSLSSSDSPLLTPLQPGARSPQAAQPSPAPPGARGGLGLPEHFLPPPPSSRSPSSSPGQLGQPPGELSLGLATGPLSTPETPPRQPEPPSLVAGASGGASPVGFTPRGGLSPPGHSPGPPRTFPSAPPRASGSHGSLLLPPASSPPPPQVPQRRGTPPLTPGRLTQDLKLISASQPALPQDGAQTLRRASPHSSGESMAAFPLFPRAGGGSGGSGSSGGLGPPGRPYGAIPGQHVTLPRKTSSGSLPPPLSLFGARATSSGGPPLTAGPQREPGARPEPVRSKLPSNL
Briefly: Inhibition of human HCN4 channel.

In data set [15] the target is Cytochrome P450 2C19 (Homo sapiens, UniProt P33261). Briefly: Inhibition of human recombinant CYP2C19 expressed in baculovirus-infected insect cells preincubated for 15 mins followed by substrate addition measured after 30 mins by luminescence assay. It is filed as ADME. The settings on record: recombinant enzyme, 0.5 h.
The subject of data set [16] is Plasmodium falciparum. As to the kind of experiment: Antimalarial activity against chloroquine, pyrimethamine, sulfadoxine, quinine and mefloquine-sensitive Plasmodium falciparum D6. It is filed as functional, organism-based.

Active and inactive are the calls of the source. The rule behind the calls is not given here.

Sequence of Voltage-dependent L-type calcium channel subunit alpha-1C (Q13936 whole entry): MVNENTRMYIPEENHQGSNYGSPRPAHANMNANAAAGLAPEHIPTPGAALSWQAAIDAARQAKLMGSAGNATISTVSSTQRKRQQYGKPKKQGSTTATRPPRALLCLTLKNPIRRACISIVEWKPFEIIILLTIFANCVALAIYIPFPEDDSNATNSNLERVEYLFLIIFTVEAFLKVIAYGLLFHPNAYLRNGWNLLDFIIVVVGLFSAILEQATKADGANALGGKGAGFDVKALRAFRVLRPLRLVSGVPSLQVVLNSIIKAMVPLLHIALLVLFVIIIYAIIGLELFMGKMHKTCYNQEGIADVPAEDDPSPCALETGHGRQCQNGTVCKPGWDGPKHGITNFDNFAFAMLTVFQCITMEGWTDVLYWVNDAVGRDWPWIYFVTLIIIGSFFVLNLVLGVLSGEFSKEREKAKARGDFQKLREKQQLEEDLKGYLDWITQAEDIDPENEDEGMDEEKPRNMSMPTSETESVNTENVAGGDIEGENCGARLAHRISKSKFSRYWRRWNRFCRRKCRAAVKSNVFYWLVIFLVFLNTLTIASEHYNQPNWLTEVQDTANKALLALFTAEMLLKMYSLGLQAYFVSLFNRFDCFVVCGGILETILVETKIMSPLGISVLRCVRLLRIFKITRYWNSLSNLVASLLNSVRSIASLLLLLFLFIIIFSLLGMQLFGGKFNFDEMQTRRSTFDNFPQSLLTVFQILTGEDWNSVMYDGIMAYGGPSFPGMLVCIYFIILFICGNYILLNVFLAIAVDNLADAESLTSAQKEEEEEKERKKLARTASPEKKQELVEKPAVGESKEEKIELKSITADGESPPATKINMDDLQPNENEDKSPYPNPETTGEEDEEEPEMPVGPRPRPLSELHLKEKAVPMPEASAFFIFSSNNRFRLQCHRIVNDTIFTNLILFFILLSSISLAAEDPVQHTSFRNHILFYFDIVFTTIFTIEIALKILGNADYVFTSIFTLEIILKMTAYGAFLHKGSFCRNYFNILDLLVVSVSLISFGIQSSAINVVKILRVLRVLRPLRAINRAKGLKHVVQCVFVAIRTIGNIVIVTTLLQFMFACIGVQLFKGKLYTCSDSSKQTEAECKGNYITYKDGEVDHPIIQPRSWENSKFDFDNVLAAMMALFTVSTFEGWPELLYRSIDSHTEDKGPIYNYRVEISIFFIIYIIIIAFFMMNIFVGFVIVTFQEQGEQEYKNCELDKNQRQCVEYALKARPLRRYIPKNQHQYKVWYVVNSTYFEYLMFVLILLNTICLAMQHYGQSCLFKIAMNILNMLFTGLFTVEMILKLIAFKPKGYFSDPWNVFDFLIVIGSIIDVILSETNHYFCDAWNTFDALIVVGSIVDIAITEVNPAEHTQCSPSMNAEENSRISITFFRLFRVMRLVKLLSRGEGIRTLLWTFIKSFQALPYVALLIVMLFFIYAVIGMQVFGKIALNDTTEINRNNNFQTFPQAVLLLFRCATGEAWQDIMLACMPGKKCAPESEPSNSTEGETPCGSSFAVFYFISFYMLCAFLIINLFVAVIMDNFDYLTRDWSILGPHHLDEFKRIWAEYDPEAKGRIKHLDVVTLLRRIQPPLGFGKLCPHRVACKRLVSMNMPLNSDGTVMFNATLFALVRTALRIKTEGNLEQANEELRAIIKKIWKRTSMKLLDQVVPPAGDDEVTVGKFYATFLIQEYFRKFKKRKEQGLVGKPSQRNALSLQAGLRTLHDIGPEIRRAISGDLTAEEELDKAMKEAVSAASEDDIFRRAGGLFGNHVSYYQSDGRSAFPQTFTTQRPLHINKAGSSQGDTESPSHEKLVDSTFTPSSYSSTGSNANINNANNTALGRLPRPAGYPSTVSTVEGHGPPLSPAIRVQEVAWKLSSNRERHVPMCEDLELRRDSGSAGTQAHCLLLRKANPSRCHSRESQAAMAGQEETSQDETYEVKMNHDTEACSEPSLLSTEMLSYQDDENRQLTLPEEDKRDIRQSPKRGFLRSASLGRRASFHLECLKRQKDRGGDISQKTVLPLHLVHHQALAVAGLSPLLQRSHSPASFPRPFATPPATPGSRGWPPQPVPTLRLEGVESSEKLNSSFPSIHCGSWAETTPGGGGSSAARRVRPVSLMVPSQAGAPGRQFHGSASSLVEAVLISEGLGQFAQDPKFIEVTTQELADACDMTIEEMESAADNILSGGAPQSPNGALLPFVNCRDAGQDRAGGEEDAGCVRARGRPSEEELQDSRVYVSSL
Sequence of Cytochrome P450 2C19 (P33261 whole entry): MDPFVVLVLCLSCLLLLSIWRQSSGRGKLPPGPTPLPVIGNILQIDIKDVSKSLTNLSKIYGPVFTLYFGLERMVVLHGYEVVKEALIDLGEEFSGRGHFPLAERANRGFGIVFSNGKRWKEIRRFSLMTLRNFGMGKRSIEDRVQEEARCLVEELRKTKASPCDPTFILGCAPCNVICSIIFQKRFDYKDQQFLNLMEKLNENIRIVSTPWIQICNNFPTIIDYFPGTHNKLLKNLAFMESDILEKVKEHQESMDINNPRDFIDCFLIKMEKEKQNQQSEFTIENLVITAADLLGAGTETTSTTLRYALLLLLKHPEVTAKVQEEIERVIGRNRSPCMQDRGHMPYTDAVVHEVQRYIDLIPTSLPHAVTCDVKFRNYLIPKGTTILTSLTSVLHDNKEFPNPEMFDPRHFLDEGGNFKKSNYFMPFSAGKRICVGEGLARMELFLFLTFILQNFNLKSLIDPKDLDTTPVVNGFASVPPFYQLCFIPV
Sequence of Sodium channel protein type 5 subunit alpha (Q14524 whole entry): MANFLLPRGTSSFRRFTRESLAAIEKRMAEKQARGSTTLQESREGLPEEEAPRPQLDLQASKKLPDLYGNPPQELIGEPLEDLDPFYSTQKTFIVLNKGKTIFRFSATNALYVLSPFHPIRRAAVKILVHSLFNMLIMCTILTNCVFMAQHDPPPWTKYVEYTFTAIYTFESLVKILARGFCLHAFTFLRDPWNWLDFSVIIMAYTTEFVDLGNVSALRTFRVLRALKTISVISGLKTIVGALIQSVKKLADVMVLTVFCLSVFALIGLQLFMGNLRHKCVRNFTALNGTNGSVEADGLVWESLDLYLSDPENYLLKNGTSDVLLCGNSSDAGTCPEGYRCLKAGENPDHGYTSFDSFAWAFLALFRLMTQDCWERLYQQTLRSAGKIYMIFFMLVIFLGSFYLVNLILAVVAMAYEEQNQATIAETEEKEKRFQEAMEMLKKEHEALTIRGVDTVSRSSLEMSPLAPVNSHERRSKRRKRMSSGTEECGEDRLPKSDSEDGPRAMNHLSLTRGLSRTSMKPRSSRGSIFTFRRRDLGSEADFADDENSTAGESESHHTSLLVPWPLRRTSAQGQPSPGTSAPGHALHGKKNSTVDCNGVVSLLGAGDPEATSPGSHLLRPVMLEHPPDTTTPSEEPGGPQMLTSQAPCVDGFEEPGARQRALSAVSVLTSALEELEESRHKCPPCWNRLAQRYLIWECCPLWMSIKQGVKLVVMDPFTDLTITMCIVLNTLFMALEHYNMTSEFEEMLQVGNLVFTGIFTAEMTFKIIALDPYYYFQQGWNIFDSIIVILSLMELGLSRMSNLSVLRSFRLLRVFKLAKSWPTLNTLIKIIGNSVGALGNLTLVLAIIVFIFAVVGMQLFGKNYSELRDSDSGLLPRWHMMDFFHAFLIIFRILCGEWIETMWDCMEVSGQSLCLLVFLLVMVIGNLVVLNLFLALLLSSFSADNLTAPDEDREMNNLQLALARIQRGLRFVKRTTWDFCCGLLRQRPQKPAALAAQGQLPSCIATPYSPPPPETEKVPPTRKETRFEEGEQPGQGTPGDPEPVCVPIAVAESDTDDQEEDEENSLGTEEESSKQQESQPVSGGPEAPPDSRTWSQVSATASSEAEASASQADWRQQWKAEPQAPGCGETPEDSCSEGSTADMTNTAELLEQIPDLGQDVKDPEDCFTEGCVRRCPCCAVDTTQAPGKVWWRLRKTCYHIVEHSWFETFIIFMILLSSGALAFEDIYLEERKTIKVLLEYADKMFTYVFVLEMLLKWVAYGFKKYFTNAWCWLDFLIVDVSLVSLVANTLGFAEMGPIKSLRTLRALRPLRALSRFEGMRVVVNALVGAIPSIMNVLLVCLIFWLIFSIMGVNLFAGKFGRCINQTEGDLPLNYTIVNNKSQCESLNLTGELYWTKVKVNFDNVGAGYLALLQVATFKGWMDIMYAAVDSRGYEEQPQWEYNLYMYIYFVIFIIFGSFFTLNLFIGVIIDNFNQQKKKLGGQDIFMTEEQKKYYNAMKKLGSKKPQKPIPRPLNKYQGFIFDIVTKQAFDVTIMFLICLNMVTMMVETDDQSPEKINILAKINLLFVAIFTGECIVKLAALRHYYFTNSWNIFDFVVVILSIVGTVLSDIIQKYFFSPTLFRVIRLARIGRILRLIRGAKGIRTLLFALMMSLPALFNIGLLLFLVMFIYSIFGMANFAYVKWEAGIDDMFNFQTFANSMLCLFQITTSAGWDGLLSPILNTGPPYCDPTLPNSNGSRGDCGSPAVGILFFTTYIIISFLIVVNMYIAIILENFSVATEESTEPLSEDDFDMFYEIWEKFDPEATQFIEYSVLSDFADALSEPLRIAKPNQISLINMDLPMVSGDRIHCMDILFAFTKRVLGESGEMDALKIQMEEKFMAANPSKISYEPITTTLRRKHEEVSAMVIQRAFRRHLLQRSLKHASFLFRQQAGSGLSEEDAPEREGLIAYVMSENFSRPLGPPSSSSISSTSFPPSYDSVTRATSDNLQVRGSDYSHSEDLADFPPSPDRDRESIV

Take `OC(CNC1CCCCC1)Cn1c2ccc(Br)cc2c2cc(Br)ccc21` (racemic): the IC50 in data set [1] turned out to be 9 nM. The result in data set [2], in data set [7], in data set [8], in data set [10] and in [16] was Active. For the same compound, the “inhibition (INH)” value in data set [3] is “Not Active”; in data set [5], “Not Active”; in [9], “Not Active”; in data set [11] it was “Active”; in [13], “Active”; in [15], “Active”. Further, the Activity entry in [4] was “Non-toxic”; in data set [12] it was 99.97%. In addition, the bioavailability in data set [6] worked out at 50%. Also, in data set [14], the inhibition entry is “inactive”.
